Data set [1] has as its system HT-29. The data set can be described thus: Antitumor activity against CD133/CXCR4-induced human HT-29 cells xenografted in NCR nude mouse assessed as reduction in tumor growth at 100 mg/kg, po administered 5 times a week for 3 weeks. The format is functional, organism-based. The procedure, abridged:
(§1)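 Dual Hi (CD133+/CXCR4+) HT-29 cells, FACS-sorted, injected subcutaneously at 1 × 10^5 into NCr nude mice. Mice were then randomized to vehicle or 100 mg/kg oral gavage 5 times/week for 3 weeks. Tumor volume was measured by caliper three times weekly.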
For orientation: A xenograft is tissue or cells of one species grown in another, often human tumour cells in immunodeficient mice.

Data set [2] is described as follows: Ex-vivo growth inhibition of mouse intestinal organoids measured for 5 to 7 days in presence of 5-fluorouracil and oxaliplatin by phase contrast microscopic analysis. Format: toxicity, Intestine. The conditions noted are these: time 5-7 day. The procedure, abridged:
(§2)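 Intestinal pieces (2–4 cm) were taken from treated xenograft mice and chelated and dissociated into crypts. About 200–500 crypts were embedded in Matrigel under mouse IntestiCult medium at 37 °C, 5% CO2. Organoids were counted by phase contrast after 5–7 days.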

Data set [3] is described as follows: Toxicity in NCR nude mouse xenografted with human HT-29 cells assessed as bleeding at 100 mg/kg, po. The format is organism-based. Conditions: in vivo.
The subject of data set [4] is HT-29. The data set can be described thus: Antitumor activity against human HT-29 cells xenografted in NCR nude mouse assessed as reduction in tumor growth at 100 mg/kg, po administered 5 times a week for 3 weeks relative to control. Format: functional. Further details: scale not given: the % may be the effect or the level left. Summed up: as §1
A short description of data set [5]: Cytotoxicity against human HT-29 cells assessed as inhibition of spheroid growth. Conditions: HT-29 cell spheroids.
Data set [6] can be described thus: Toxicity in NCR nude mouse xenografted with human HT-29 cells assessed as change in body weight at 100 mg/kg, po. Format: organism-based. Conditions: in vivo.
In data set [7] the test system is HT-29. The data set can be described thus: Antitumor activity against human CD133/CXCR4-induced HT-29 cells xenografted in NCR nude mouse assessed as spheroid formation at 100 mg/kg, po administered 5 times a week for 3 weeks by phase contrast microscopic analysis. The format is functional, organism-based. Summed up: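 Xenografts (Dual Hi HT-29, FUOX-pretreated, 100 mg/kg oral 5×/week for 3 weeks) were digested with collagenase IV and filtered at 70 μm. Cells were plated serially as 1°–3° spheroids on low-adhesion plates in stem cell medium with EGF and FGF. Spheroids of 50–150 μm were counted by phase contrast. At least three replicates.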

For data set [8], the system named is HT-29. The data set can be described thus: Cytotoxicity against human HT-29 cells assessed as reduction in cell viability at 100 uM incubated for 60 to 72 hrs by MTT assay. The conditions noted are these: ht-29, 100 µM, time 60-72 hrs. Format: toxicity, cell-based. The procedure, abridged:
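HT-29 monolayer cells were seeded at about 2.5 × 10^3 per well in DMEM:F12 with 10% FBS and incubated overnight at 37 °C, 5% CO2. Compound was added for 60–72 h. MTT (5 mg/mL in PBS) was added for 2–3 h, crystals were dissolved in DMSO and absorbance read at 590 nm. Results are percent of vehicle control, at least three replicates.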

The test system of data set [9] is HT-29. The data set can be described thus: Antitumor activity against human HT-29 cells xenografted in NCR nude mouse assessed as decrease in proportion of CSC at 100 mg/kg, po administered 5 times a week for 3 weeks by flow cytometry analysis.
Data set [10] can be described thus: Ex-vivo growth inhibition of mouse intestinal organoids at 100 mg/kg, po measured for 5 to 7 days by phase contrast microscopic analysis. The conditions noted are these: in vivo.
For data set [11], the system named is HT-29. The data set can be described thus: Antitumor activity against human HT-29 cells xenografted in NCR nude mouse assessed as reduction in DCAMKL1 expression level at 50 mg/kg, ip in presence of 5-fluorouracil and oxaliplatin of by Western blot analysis. Format: functional, organism-based. Summed up:
(§3)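 Bulk HT-29 cells (1 × 10^6) were grown as subcutaneous xenografts in NCr nude mice and given FUOX (25 mg/kg FU + 2 mg/kg OX IP weekly for 3 weeks). Mice were then randomized (n = 4/arm) to 50 mg/kg IP three times/week (8 doses), alone or with FUOX. Tumor lysates (n = 2/group) were Western blotted for DCAMLK1 and BMI-1.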

A short description of data set [12]: Toxicity in NCR nude mouse xenografted with human HT-29 cells assessed as change in body weight at 50 mg/kg, ip in presence 5-fluorouracil and oxaliplatin. The format is organism-based. Conditions: in vivo.
Data set [13] has as its system Plasma. Nature of the data set: Anticoagulant activity in pooled human plasma assessed as prolongation of activated partial thromboplastin time incubated for 4 mins by coagulometer analysis. The format is functional, cell-free. Summed up:
(§4)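 Pooled normal citrated human plasma (90 μL) mixed with 10 μL compound and 100 μL prewarmed ellagic acid APTT reagent, incubated 4 min at 37 °C, then recalcified with 100 μL prewarmed 25 mM CaCl2. Clot time read on a fibrometer (one-stage recalcification). Water blank gave the baseline. Concentration doubling APTT came from a quadratic trend-line fit.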

Data set [14] deals with Plasma. Nature of the data set: Anticoagulant activity in human plasma assessed as prolongation of activated partial thromboplastin time by measuring concentration required to double APTT incubated for 4 mins by coagulometer analysis. Format: functional, cell-free. Summed up:
as §4

Data set [15] concerns HT-29. The data set can be described thus: Antitumor activity against human HT-29 cells xenografted in NCR nude mouse assessed as reduction in BMI-1 expression level at 50 mg/kg, ip in presence of 5-fluorouracil and oxaliplatin of by Western blot analysis. Format: functional, organism-based. Summed up:
as §3

Data set [16] is described as follows: Ex-vivo growth inhibition of mouse intestinal organoids measured for 5 to 7 days by phase contrast microscopic analysis. Format: toxicity, Intestine. Conditions: time 5-7 day. Summed up:
as §2

The test system of data set [17] is HT-29. Nature of the data set: Antitumor activity against human HT-29 cells xenografted in NCR nude mouse assessed as spheroid formation at 50 mg/kg, ip. Format: functional, organism-based. Summed up: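 Bulk HT-29 xenografts in NCr nude mice were FUOX-pretreated, then given 50 mg/kg IP three times/week (8 doses), alone or with FUOX. Collagenase-digested tumor cells were serially cultured as 1°–4° spheroids in stem cell medium with EGF/FGF. Spheroids of 50–150 μm were counted by phase contrast, in at least three replicates.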

Structures are written as SMILES. The source made the active and inactive calls. The rule behind the calls is not given here.

The source of these data is ChEMBL document CHEMBL5316316, “Designing Synthetic, Sulfated Glycosaminoglycan Mimetics That Are Orally Bioavailable and Exhibiting In Vivo Anticancer Activity” (J Med Chem, 2023).

Broadly, the IC50 is the concentration that gives 50% inhibition. In the case of `CC(C)CCC[C@@H](C)[C@H]1CC[C@H]2[C@@H]3CC=C4C[C@@H](OCCOc5cc(-c6oc7cc(OS(=O)(=O)[O-])cc(OCCCOc8cc(OS(=O)(=O)[O-])cc9oc(-c%10ccc(OS(=O)(=O)[O-])c(OS(=O)(=O)[O-])c%10)c(OS(=O)(=O)[O-])c(=O)c89)c7c(=O)c6OS(=O)(=O)[O-])ccc5OS(=O)(=O)[O-])CC[C@]4(C)[C@H]3CC[C@]12C.[Na+].[Na+].[Na+].[Na+].[Na+].[Na+].[Na+]`, the outcome with HT-29 [1], in the data set on HT-29 [7], with HT-29 [9], in the data set with HT-29 [11], in the data set with Plasma [14] and in the data set with HT-29 [15] was Active. In addition, the outcome with HT-29 [17] was Active. For the same compound, the Activity entry in data set [2] is on record as “Non-Toxic”; in data set [3] it was “Non-Toxic”; with HT-29 [4] it was roughly 70%; in data set [6], “Non-Toxic”; in the data set with HT-29 [8] it was “Toxic”; in [10] it was “Non-Toxic”. Moreover, the Activity result in [12] is “Non-Toxic”; with Plasma [13] it was “Dose-Dependent Effect”; in [16], “Non-Toxic”. Also, the IC50 in data set [5] came to 5.5 µM.
